Key:
[1] = test system: RPMI-8226; experiment: Cytotoxicity against human RPMI8226 cells at 10^-4 M after 48 hrs by SRB assay; assay type: functional; details: RPMI-8226, 48 h, read-out: GI
In short: (§1)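 Second-stage screen in the 60-cell-line human tumor panel at NCI, over a 5-log range (100, 10, 1, 0.1, 0.01 micromolar). Cells were exposed to drug for 48 h and growth was estimated with a sulforhodamine B protein stain. The value is percent growth inhibition at each concentration.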

[2] = test system: M14; experiment: Cytotoxicity against human M14 cells at 10^-4 M after 48 hrs by SRB assay; assay type: functional; details: M14, 48 h, read-out: GI
In short: (§2)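 Run in the NCI 60-cell-line screen after a three-line prescreen. Cells got a 48 h drug exposure; viability/growth was estimated with the sulforhodamine B protein assay. Growth inhibition (I%) was recorded at 100, 10, 1, 0.1 and 0.01 micromolar. Percent growth is relative to untreated control cells, and negative values indicate cell kill.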

[3] = test system: NCI-H23; experiment: Cytotoxicity against human NCI-H23 cells at 10^-4 M after 48 hrs by SRB assay; assay type: functional; details: NCI-H23, 48 h, read-out: GI; in short: as §2
[4] = test system: PC-3; experiment: Cytotoxicity against human PC3 cells at 10^-4 M after 48 hrs by SRB assay; assay type: functional; details: PC-3, 48 h, read-out: GI; in short: as §1
[5] = Cytotoxicity against human UO31 cells at 10^-4 M after 48 hrs by SRB assay; assay type: functional; details: UO-31, 48 h, read-out: GI; in short: as §1
[6] = test system: SF-539; experiment: Cytotoxicity against human SF539 cells at 10^-4 M after 48 hrs by SRB assay; assay type: functional; details: SF-539, 48 h, read-out: GI; in short: as §1
[7] = test system: K562; experiment: Cytotoxicity against human K562 cells at 10^-4 M after 48 hrs by SRB assay; assay type: functional; details: K562, 48 h, read-out: GI; in short: as §2
[8] = test system: SF-295; experiment: Cytotoxicity against human SF295 cells at 10^-4 M after 48 hrs by SRB assay; assay type: functional; details: SF-295, 48 h, read-out: GI; in short: as §1
[9] = test system: SK-MEL-2; experiment: Cytotoxicity against human SK-MEL-2 cells at 10^-4 M after 48 hrs by SRB assay; assay type: functional; details: SK-MEL-2, 48 h, read-out: GI; in short: as §1
[10] = Cytotoxicity against human UACC257 cells at 10^-4 M after 48 hrs by SRB assay; assay type: functional; details: UACC-257, 48 h, read-out: GI; in short: as §1
[11] = test system: HT-29; experiment: Cytotoxicity against human HT-29 cells at 10^-4 M after 48 hrs by SRB assay; assay type: functional; details: HT-29, 48 h, read-out: GI
In short: (§3)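 Run by NCI on its 60-line human tumor cell panel, after a three-cell-line prescreen. Cells were exposed to drug for 48 h over a 5-log range: 100, 10, 1, 0.1 and 0.01 micromolar. Growth was estimated by sulforhodamine B (SRB) protein staining. Percent growth inhibition (I%) was recorded at each concentration relative to untreated control cells.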

[12] = test system: SN12C; experiment: Cytotoxicity against human SN12C cells at 10^-4 M after 48 hrs by SRB assay; assay type: functional; details: read-out: GI; in short: as §1
[13] = test system: SK-OV-3; experiment: Cytotoxicity against human SKOV3 cells at 10^-4 M after 48 hrs by SRB assay; assay type: functional; details: SK-OV-3, 48 h, read-out: GI; in short: as §1
[14] = test system: MOLT-4; experiment: Cytotoxicity against human MOLT4 cells at 10^-4 M after 48 hrs by SRB assay; assay type: functional; details: MOLT-4, 48 h, read-out: GI; in short: as §2
[15] = test system: MDA-MB-435; experiment: Cytotoxicity against human MDA-MB-435 cells at 10^-4 M after 48 hrs by SRB assay; assay type: functional; details: MDA-MB-435, 48 h, read-out: GI; in short: as §2
[16] = test system: SNB-19; experiment: Cytotoxicity against human SNB19 cells at 10^-4 M after 48 hrs by SRB assay; assay type: functional; details: SNB-19, 48 h, read-out: GI; in short: as §1
[17] = test system: COLO 205; experiment: Cytotoxicity against human COLO205 cells at 10^-4 M after 48 hrs by SRB assay; assay type: functional; details: COLO 205, 48 h, read-out: GI; in short: as §3
[18] = test system: OVCAR-8; experiment: Cytotoxicity against human OVCAR8 cells at 10^-4 M after 48 hrs by SRB assay; assay type: functional; details: OVCAR-8, 48 h, read-out: GI; in short: as §1
[19] = test system: LOX IMVI; experiment: Cytotoxicity against human LOXIMVI cells at 10^-4 M after 48 hrs by SRB assay; assay type: functional; details: read-out: GI; in short: as §2
[20] = test system: Malme-3M; experiment: Cytotoxicity against human MALME-3M cells at 10^-4 M after 48 hrs by SRB assay; assay type: functional; details: read-out: GI; in short: as §2
[21] = test system: OVCAR-3; experiment: Cytotoxicity against human OVCAR3 cells at 10^-4 M after 48 hrs by SRB assay; assay type: functional; details: OVCAR-3, 48 h, read-out: GI; in short: as §2
[22] = molecular target: T1, Dihydrofolate reductase (Homo sapiens, UniProt P00374); experiment: Competitive inhibition of human dihydrofolate reductase by spectrophotometry
T1 sequence (P00374 whole entry): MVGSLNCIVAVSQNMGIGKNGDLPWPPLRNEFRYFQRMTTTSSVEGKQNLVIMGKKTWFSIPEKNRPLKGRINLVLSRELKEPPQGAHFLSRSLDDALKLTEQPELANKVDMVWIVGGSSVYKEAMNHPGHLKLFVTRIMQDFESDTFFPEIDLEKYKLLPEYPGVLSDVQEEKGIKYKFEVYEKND

[23] = Cytotoxicity against human OVCAR5 cells at 10^-4 M after 48 hrs by SRB assay; assay type: functional; details: OVCAR-5, 48 h, read-out: GI; in short: as §1
[24] = test system: MCF7; experiment: Cytotoxicity against human MCF7 cells at 10^-4 M after 48 hrs by SRB assay; assay type: functional; details: MCF7, 48 h, read-out: GI; in short: as §2
[25] = test system: 786-0; experiment: Cytotoxicity against human 786-0 cells at 10^-4 M after 48 hrs by SRB assay; assay type: functional; details: 786-0, 48 h, read-out: GI; in short: as §3
[26] = test system: UACC-62; experiment: Cytotoxicity against human UACC62 cells at 10^-4 M after 48 hrs by SRB assay; assay type: functional; details: UACC-62, 48 h, read-out: GI; in short: as §1
[27] = test system: SK-MEL-5; experiment: Cytotoxicity against human SK-MEL-5 cells at 10^-4 M after 48 hrs by SRB assay; assay type: functional; details: SK-MEL-5, 48 h, read-out: GI; in short: as §1
[28] = test system: TK-10; experiment: Cytotoxicity against human TK10 cells at 10^-4 M after 48 hrs by SRB assay; assay type: functional; details: TK-10, 48 h, read-out: GI; in short: as §1
[29] = test system: SK-MEL-28; experiment: Cytotoxicity against human SK-MEL-28 cells at 10^-4 M after 48 hrs by SRB assay; assay type: functional; details: SK-MEL-28, 48 h, read-out: GI; in short: as §1
[30] = test system: RXF 393; experiment: Cytotoxicity against human RXF393 cells at 10^-4 M after 48 hrs by SRB assay; assay type: functional; details: RXF 393, 48 h, read-out: GI; in short: as §1
[31] = test system: MCF7; experiment: Cytotoxicity against human MCF7 cells assessed as cell growth at 10^-4 M after 48 hrs by alamar blue assay relative to untreated control; assay type: functional; details: MCF7, 48 h, read-out: Activity
In short: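 Three-cell-line prescreen. Each line was inoculated and preincubated on a microtiter plate, then the agent was added at a single concentration (10^-4 or 10^-5 M) and incubated 48 h. Endpoint was measured with alamar blue, and growth is reported as a percentage of untreated control cells.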

[32] = test system: NCI-H226; experiment: Cytotoxicity against human NCI-H226 cells at 10^-4 M after 48 hrs by SRB assay; assay type: functional; details: NCI-H226, 48 h, read-out: GI; in short: as §2

SMILES | inhibition of growth at 100 µM [1] [%] | inhibition of growth at 100 µM [2] [%] | inhibition of growth at 100 µM [3] [%] | inhibition of growth at 100 µM [4] [%] | inhibition of growth at 100 µM [5] [%] | inhibition of growth at 100 µM [6] [%] | inhibition of growth at 100 µM [8] [%] | inhibition of growth at 100 µM [9] [%] | inhibition of growth at 100 µM [10] [%] | inhibition of growth at 100 µM [11] [%] | inhibition of growth at 100 µM [12] [%] | inhibition of growth at 100 µM [13] [%] | inhibition of growth at 100 µM [14] [%] | inhibition of growth at 100 µM [15] [%] | inhibition of growth at 100 µM [16] [%] | inhibition of growth at 100 µM [17] [%] | inhibition of growth at 100 µM [18] [%] | inhibition of growth at 100 µM [19] [%] | inhibition of growth at 100 µM [20] [%] | inhibition of growth at 100 µM [21] [%] | further results
C#CCN(Cc1nc2cc(C(F)(F)F)ccc2nc1-c1ccccc1)c1ccc(OC(F)(F)F)cc1 | 88 | 76 | 60 | 77 | 70 | 161 | 49 | < 40 | 44 | 77 | 83 | < 40 | 79 | 86 | < 40 | 73 | 57 | 102 | < 40 | 88 | inhibition of growth at 100 µM [7]: 78%; Ki [22]: 4 µM; inhibition of growth at 100 µM [23]: < 40%; inhibition of growth at 100 µM [24]: 79%; inhibition of growth at 100 µM [25]: 46%; inhibition of growth at 100 µM [26]: 64%; inhibition of growth at 100 µM [27]: 86%; inhibition of growth at 100 µM [28]: 64%; inhibition of growth at 100 µM [29]: < 40%; inhibition of growth at 100 µM [30]: 67%; growth at 100 µM [31]: 17%
C#CCN(Cc1nc2cc(C(F)(F)F)ccc2nc1-c1ccccc1)c1ccc(C)cc1 | 44 | 186 | 196 | 58 | 167 | 77 | 150 | 136 | 110 | 200 | 135 | 191 | 85 | 149 | 163 | 177 | 77 | 178 | 160 | 164 | Ki [22]: 6 µM; inhibition of growth at 100 µM [32]: 145%; inhibition of growth at 100 µM [23]: 200%; inhibition of growth at 100 µM [24]: 84%; inhibition of growth at 100 µM [25]: 184%; inhibition of growth at 100 µM [26]: 188%; inhibition of growth at 100 µM [27]: 158%; inhibition of growth at 100 µM [28]: 181%; inhibition of growth at 100 µM [29]: 200%; inhibition of growth at 100 µM [30]: 137%; growth at 100 µM [31]: 58%
